This note sets out measurements from ChEMBL document CHEMBL1139924, “The structure-activity relationship of the series of non-peptide small antagonists for p56lck SH2 domain” (Bioorg Med Chem, 2007).

Data set [1] deals with Jurkat. The data set can be described thus: Inhibition of Jurkat cell activation assessed as blocking of T-cell antigen receptor-induced IL-2 expression at 10 uM by luciferase assay. The format is functional. The note with it: Homo sapiens. The gist of the method: (§1)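 Jurkat T cells (2 × 10⁶) transfected with 2 µg IL-2-luciferase reporter by lipofection. Compounds added 2 h before activation and kept present throughout 16 h stimulation with plate-coated anti-CD3 mAb (5 µg/ml, UCHT1) or […] plus ionomycin (0.5 µg/ml). Cells then washed, lysed and read for luciferase by luminometry. Three independent experiments in duplicate. Cyclosporin A positive control.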

The nature of data set [2]: Partition coefficient, log P of the compound. To be noted: octanol/water. The format is physicochemical. The gist of the method: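 Shake-flask partition. Compound at 1 mM final in 1-octanol/water with an equal volume of 1-octanol/water added, vortexed 30 min. P is the octanol concentration divided by the aqueous concentration. Three independent experiments in duplicate.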

Data set [3] is described as follows: Inhibition of p56lck SH2 domain by ELISA. Also noted: species or system Homo sapiens. The gist of the method:
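Competitive ELISA. Compound plus GST-p56lck SH2 fusion (100 ng/ml) incubated 1 h at room temperature, in duplicate wells. Bound protein detected with rabbit anti-GST, then HRP anti-rabbit and TMB, acid-stopped, A450. Ac-pYEEIE control peptide; IC50 reported.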
A general note: An ELISA detects its analyte on a solid surface through an enzyme-linked reagent.

Data set [4] has as its system Jurkat. The data set can be described thus: Inhibition of Jurkat cell activation assessed as blocking of T-cell antigen receptor-induced IL-2 expression at 30 uM by luciferase assay. To be noted: Homo sapiens. The format is functional. The gist of the method:
as §1

pIC50: −log10 of the molar value. Calls of active or inactive are those of the source. The rule behind the calls is not given here.

For orientation: inhibition means the relative decrease from the control value, in per cent. For orientation: logP means the decadic logarithm of the partition coefficient of the neutral form, usually between octanol and water. Usually pIC50 stands for −log10 of the IC50, conventionally taken in molar units. Higher therefore signals a low IC50.

Consider `CC(C)OC(=O)[C@@H](Cc1ccc(O)c(O)c1)OC(=O)/C=C/c1ccc(O)c(O)c1`, for which the inhibition at 10 µM in data set [1] was 86.1%. The compound further registered a logP in data set [2] of 1.83. The compound further gave a pIC50 in data set [3] of 3.96.
For `COC(=O)[C@@H](Cc1ccc(O)c(O)c1)NC(=O)/C=C/c1ccc(O)c(O)c1`, the inhibition at 10 µM in data set [1] was found to be 61.6%. The compound also had a logP in data set [2] of 1.39. The compound further had a negative-log IC50 (pIC50) in data set [3] of 4.15.
The like results for `CCOC(=O)[C@@H](Cc1ccc(O)c(O)c1)OC(=O)/C=C/c1ccc(O)c(O)c1` [ETHYL ROSMARINATE] were, in that order, 22.7%, 1.5 and 4.04.
For `COC(=O)CCCCCNC(=O)[C@@H](Cc1ccc(O)c(O)c1)OC(=O)/C=C/c1ccc(O)c(O)c1` the same measures were 29.4%, 1.68 and less than 3.30.
In the case of `CCCOC(=O)[C@@H](Cc1ccc(O)c(O)c1)OC(=O)/C=C/c1ccc(O)c(O)c1`, the inhibition at 10 µM in data set [1] is 87.5%. The same compound registered a logP in data set [2] of 1.52. In addition, in data set [3], the pIC50 was 3.84.
With `O=C(/C=C/c1ccc(O)c(O)c1)N[C@@H](Cc1ccc(O)c(O)c1)C(=O)O`, the inhibition at 10 µM in data set [1] worked out at 11%. In data set [2], this compound registered a logP of 0.731. Also, the pIC50 in data set [3] was 4.68.
The like results for `O=C(CCc1ccc(O)c(O)c1)N[C@H](Cc1ccc(O)c(O)c1)C(=O)O` were, in that order, 0%, 0.493 and 4.89.
The like results for `O=C(CCc1ccc(O)c(O)c1)O[C@H](Cc1ccc(O)c(O)c1)C(=O)O` were, in that order, 7.6%, 0.503 and 4.82.
The like results for `COC(=O)[C@@H](Cc1ccc(O)c(O)c1)NC(=O)Cc1ccc(O)c(O)c1` were, in that order, 23%, 0.138 and 4.68.
For `COC(=O)[C@@H](Cc1ccc(O)c(O)c1)NC(=O)/C=C/c1ccc(OC)c(O)c1`, the inhibition at 10 µM in data set [1] was determined as 5.4%. Moreover, in data set [2], the logP was determined as 1.37. Besides, the pIC50 in data set [3] is less than 3.30.
In the case of `COC(=O)[C@@H](Cc1ccc(O)c(O)c1)NC(=O)/C=C/c1ccc(O)c(OC)c1`, the inhibition at 10 µM in data set [1] came out at 2.2%. In data set [2], this compound displayed a logP of 1.31. In data set [3], the pIC50 was less than 3.30.
The like results for `COC(=O)[C@@H](Cc1ccc(O)c(O)c1)NC(=O)c1ccc(O)c(O)c1` were, in that order, 0.4%, 0.125 and 4.72.
The like results for `O=C(/C=C/c1ccc(O)c(O)c1)N[C@H](Cc1ccc(O)c(O)c1)C(=O)O` were, in that order, 10.3%, 0.758 and 4.70.
For `O=C(O)/C=C/c1ccc(O)c(O)c1` [CAFFEIC ACID], the inhibition at 10 µM in data set [1] was found to be 2%. This compound gave a pIC50 in data set [3] of less than 3.30.
Turning to `COC(=O)[C@@H](Cc1ccc(OC)c(OC)c1)NC(=O)/C=C/c1ccc(O)c(O)c1`, in data set [1], the inhibition at 10 µM was determined as 9.4%. For the same compound, the logP in data set [2] worked out at 1.53. The same compound had a negative-log IC50 (pIC50) in data set [3] of less than 3.30.
Regarding `COC(=O)[C@@H](Cc1ccc(O)c(O)c1)OC(=O)/C=C/c1ccc(O)c(O)c1` [METHYL ROSMARINATE], in data set [1], the inhibition at 10 µM was 54.7%. In addition, the result in data set [4] was Active. The compound also gave a logP in data set [2] of 1.48. Besides, in data set [3], the negative-log IC50 (pIC50) is 4.10.
As to `COC(=O)[C@@H](Cc1ccc(O)c(O)c1)NC(=O)CCc1ccc(O)c(O)c1`, the inhibition at 10 µM in data set [1] turned out to be 7.5%. In data set [2], the logP came to 0.344. This compound also showed a negative logarithm of the IC50 (pIC50) in data set [3] of 4.49.
In the case of `NC(Cc1ccc(O)c(O)c1)C(=O)O` (racemic), the inhibition at 10 µM in data set [1] came out at 0.6%. This compound gave a pIC50 in data set [3] of less than 3.30.
Consider `CC(C)(C)OC(=O)[C@@H](Cc1ccc(O)c(O)c1)OC(=O)/C=C/c1ccc(O)c(O)c1`, for which the inhibition at 10 µM in data set [1] came to 80.7%. In data set [2], the lipophilicity (logP) amounted to 2. The pIC50 in data set [3] was 3.90.
`O=C(/C=C/c1ccc(O)c(O)c1)O[C@H](Cc1ccc(O)c(O)c1)C(=O)O` [ROSMARINIC ACID]: the inhibition at 10 µM in data set [1] is 40.4%. For the same compound, the inhibition at 30 µM in data set [4] turned out to be 50%. The logP in data set [2] amounted to 0.834. The compound also gave a pIC50 in data set [3] of 4.62.
`COC(=O)[C@@H](Cc1ccc(O)c(O)c1)NC(=O)/C=C/c1ccc(OC)c(OC)c1`: the inhibition at 10 µM in data set [1] came to 3.5%. The compound also returned a logP in data set [2] of 1.52. Moreover, the negative-log IC50 (pIC50) in data set [3] is less than 3.30.
